{"source": "ChEMBL document CHEMBL4819034", "about": "“Tricyclic-Carbocyclic RORγt Inverse Agonists-Discovery of BMS-986313” (J Med Chem, 2021)", "key": {"[1]": {"experiment": "Volume of distribution at steady state in dog at 1 mg/kg, iv", "assay_type": "ADME, organism-based, Canis lupus familiaris", "conditions": "in vivo, read-out: Vdss", "outline": "(§1)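 Single intravenous dose: mouse and rat 2 mg/kg, dog and cynomolgus 1 mg/kg. Steady-state volume of distribution was derived from the IV arm. Values are means from three or more animals.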"}, "[2]": {"system": "Mus musculus", "experiment": "Protection against recombinant human IL23-induced acanthosis C57BL/6 mouse model assessed as reduction in IL-17F mRNA levels at 15 mg/kg, po BID BID for 10 days by qRT-PCR analysis relative to control", "assay_type": "functional", "parameters": "scale not given: the % may be the effect or the level left", "conditions": "time 10 day", "outline": "(§2)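 In the IL-23 ear-injection model in C57BL/6 mice with BID oral dosing, ear tissue was collected from all animals at study end on day 10. IL-17A and IL-17F mRNA expression was quantified by qPCR and compared with the placebo arm.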"}, "[3]": {"system": "Mus musculus", "experiment": "Protection against imiquimod-induced C57BL/6 mouse model of psoriasis assessed as reduction in IL-17A mRNA levels at 5 mg/kg, po BID for 7 days by RT-PCR analysis relative to control", "assay_type": "functional", "parameters": "scale not given: the % may be the effect or the level left", "conditions": "time 7 day"}, "[4]": {"target": "T1, Cytochrome P450 2C8 (Homo sapiens, UniProt P10632)", "T1 sequence (P10632 whole entry)": "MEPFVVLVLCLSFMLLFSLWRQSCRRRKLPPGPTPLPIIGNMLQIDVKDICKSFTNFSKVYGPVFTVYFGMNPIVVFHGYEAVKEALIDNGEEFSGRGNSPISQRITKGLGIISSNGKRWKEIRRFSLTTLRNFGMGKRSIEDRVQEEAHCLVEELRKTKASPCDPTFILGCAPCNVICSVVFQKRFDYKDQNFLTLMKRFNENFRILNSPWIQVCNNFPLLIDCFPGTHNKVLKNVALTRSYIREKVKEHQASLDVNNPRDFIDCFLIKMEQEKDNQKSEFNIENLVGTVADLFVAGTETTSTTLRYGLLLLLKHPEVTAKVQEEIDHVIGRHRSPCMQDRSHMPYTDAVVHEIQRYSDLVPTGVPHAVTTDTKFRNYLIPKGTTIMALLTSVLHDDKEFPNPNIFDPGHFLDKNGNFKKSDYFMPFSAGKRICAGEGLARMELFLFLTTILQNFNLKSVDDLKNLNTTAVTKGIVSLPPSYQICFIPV", "experiment": "Inhibition of CYP2C8 (unknown origin)", "assay_type": "ADME"}, "[5]": {"experiment": "AUC (0 to 24 hrs) in dog at 2 mg/kg, po", "assay_type": "ADME, organism-based, Canis lupus familiaris", "parameters": "time < 24 hr, route oral, dose 2 mg/kg", "conditions": "in vivo"}, "[6]": {"target": "T2, Nuclear receptor ROR-beta (Homo sapiens, UniProt Q92753)", "T2 sequence (Q92753 whole entry)": "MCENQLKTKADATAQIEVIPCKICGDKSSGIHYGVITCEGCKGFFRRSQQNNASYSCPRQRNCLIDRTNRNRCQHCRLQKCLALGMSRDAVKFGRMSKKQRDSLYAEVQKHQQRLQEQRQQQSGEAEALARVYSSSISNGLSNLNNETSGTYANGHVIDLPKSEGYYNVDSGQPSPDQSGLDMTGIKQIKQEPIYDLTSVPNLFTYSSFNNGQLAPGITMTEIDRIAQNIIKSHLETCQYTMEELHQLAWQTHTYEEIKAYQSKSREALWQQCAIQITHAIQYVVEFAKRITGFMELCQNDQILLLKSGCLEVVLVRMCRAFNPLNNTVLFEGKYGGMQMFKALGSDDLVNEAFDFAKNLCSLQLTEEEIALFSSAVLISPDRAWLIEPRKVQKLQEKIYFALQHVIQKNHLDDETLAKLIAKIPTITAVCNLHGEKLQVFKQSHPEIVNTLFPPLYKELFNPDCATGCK", "experiment": "Inverse agonist activity at Gal4-fused RORbeta (unknown origin)"}, "[7]": {"target": "Cytochrome P450 2C9 (Homo sapiens, UniProt P11712)", "sequence (P11712 whole entry)": "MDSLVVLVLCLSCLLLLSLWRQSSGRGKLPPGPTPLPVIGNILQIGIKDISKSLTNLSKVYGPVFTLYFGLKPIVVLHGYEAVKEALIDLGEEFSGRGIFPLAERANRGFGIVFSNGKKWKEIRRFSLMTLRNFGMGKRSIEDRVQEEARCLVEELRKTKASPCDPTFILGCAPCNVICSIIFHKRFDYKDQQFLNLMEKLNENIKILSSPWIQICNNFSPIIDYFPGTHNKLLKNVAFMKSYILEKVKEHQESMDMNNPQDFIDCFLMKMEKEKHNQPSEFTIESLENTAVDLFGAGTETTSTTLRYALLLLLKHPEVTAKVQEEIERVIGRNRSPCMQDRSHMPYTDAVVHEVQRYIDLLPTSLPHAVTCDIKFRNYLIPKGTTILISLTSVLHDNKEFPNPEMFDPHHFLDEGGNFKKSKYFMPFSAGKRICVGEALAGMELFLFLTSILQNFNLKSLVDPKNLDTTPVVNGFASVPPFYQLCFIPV", "experiment": "Inhibition of CYP2C9 (unknown origin)", "assay_type": "ADME"}, "[8]": {"system": "Mus musculus", "experiment": "Protection against recombinant human IL23-induced acanthosis C57BL/6 mouse model assessed as reduction in IL-17F mRNA levels at 6 mg/kg, po BID BID for 10 days by qRT-PCR analysis relative to control", "assay_type": "functional", "parameters": "scale not given: the % may be the effect or the level left", "conditions": "time 10 day", "outline": "as §2"}, "[9]": {"experiment": "AUC (0 to 24 hrs) in cynomolgus monkey at 2 mg/kg, po", "assay_type": "ADME, organism-based, Macaca fascicularis", "parameters": "time < 24 hr, route oral, dose 2 mg/kg", "conditions": "in vivo"}, "[10]": {"target": "T3, Oxysterols receptor LXR-alpha (Homo sapiens, UniProt Q13133)", "T3 sequence (Q13133 whole entry)": "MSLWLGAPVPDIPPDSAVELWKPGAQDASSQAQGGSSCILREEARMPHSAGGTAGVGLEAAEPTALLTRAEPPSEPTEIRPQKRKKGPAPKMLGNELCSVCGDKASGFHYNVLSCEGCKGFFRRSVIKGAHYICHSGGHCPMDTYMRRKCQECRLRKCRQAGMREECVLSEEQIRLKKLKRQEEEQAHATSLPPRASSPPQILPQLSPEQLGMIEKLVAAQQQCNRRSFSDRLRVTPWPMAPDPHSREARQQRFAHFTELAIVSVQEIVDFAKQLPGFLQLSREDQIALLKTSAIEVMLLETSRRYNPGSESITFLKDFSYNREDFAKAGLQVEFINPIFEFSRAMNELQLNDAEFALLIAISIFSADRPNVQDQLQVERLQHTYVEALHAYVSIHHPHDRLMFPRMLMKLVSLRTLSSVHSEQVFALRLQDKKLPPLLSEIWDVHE", "experiment": "Inverse agonist activity at LXRalpha (unknown origin)"}, "[11]": {"experiment": "Volume of distribution at steady state in cynomolgus monkey at 1 mg/kg, iv", "assay_type": "ADME, organism-based, Macaca fascicularis", "conditions": "in vivo, read-out: Vdss", "outline": "as §1"}, "[12]": {"system": "Mus musculus", "experiment": "Protection against imiquimod-induced C57BL/6 mouse model of psoriasis assessed as inhibition of skin thickening at 10 mg/kg, po BID for 7 days and measured every day for 8 days relative to control", "assay_type": "functional", "conditions": "C57BL/6, po, 168 h, time 7 day"}, "[13]": {"experiment": "Oral bioavailability in mouse at 4 mg/kg", "assay_type": "ADME, organism-based", "conditions": "in vivo", "outline": "(§3)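 Single-dose PK, IV and PO. Doses: mouse and rat 2 mg/kg IV / 4 mg/kg PO; dog and cyno 1 mg/kg IV, with 1 or 2 mg/kg PO.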"}, "[14]": {"experiment": "Permeability across apical to basolateral membrane in human Caco-2 cells", "assay_type": "ADME, cell-based", "conditions": "read-out: permeability", "outline": "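Caco-2 monolayer permeability, apical-to-basolateral direction (Pc, nm/s). An efflux ratio is also reported.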"}, "[15]": {"system": "Mus musculus", "experiment": "Protection against recombinant human IL23-induced acanthosis C57BL/6 mouse model assessed as reduction in IL-17A mRNA levels at 6 mg/kg, po BID BID for 10 days by qRT-PCR analysis relative to control", "assay_type": "functional", "parameters": "scale not given: the % may be the effect or the level left", "conditions": "time 10 day", "outline": "as §2"}, "[16]": {"experiment": "Clearance in rat at 2 mg/kg, iv", "assay_type": "ADME, organism-based", "conditions": "in vivo", "outline": "as §3"}, "[17]": {"system": "Mus musculus", "experiment": "Protection against imiquimod-induced C57BL/6 mouse model of psoriasis assessed as reduction in IL-17F mRNA levels at 5 mg/kg, po BID for 7 days by RT-PCR analysis relative to control", "assay_type": "functional", "parameters": "scale not given: the % may be the effect or the level left", "conditions": "time 7 day"}, "[18]": {"experiment": "AUC (0 to 24 hrs) in mouse at 4 mg/kg, po", "assay_type": "ADME, organism-based", "parameters": "time < 24 hr, route oral, dose 4 mg/kg", "conditions": "in vivo"}, "[19]": {"experiment": "Cmax in rat at 4 mg/kg, po", "assay_type": "ADME, organism-based", "parameters": "route oral, dose 4 mg/kg", "conditions": "in vivo", "outline": "as §3"}}}
{"compound": "CC(C)(O)C(=O)N[C@@H]1CC[C@@]2(S(=O)(=O)c3ccc(F)cc3)c3ccc(C(F)(C(F)(F)F)C(F)(F)F)cc3CC[C@@H]12", "values": [{"measurement": "Vd", "setting": "[1]", "result": 3.2, "unit": "L/kg"}, {"measurement": "Activity", "setting": "[2]", "result": 79.6, "unit": "%"}, {"measurement": "Activity", "setting": "[3]", "result": 75.9, "unit": "%"}, {"measurement": "IC50", "setting": "[4]", "result": 12, "unit": "µM"}, {"measurement": "AUC(0-t) at 24 h", "setting": "[5]", "result": 59.8, "unit": "µM·h"}, {"measurement": "EC50", "setting": "[6]", "result": "> 10", "unit": "µM"}, {"measurement": "IC50", "setting": "[7]", "result": 12, "unit": "µM"}, {"measurement": "Activity", "setting": "[8]", "result": 87.3, "unit": "%"}, {"measurement": "AUC(0-t) at 24 h", "setting": "[9]", "result": 18, "unit": "µM·h"}, {"measurement": "EC50", "setting": "[10]", "result": "> 5", "unit": "µM"}, {"measurement": "Vd", "setting": "[11]", "result": 2.7, "unit": "L/kg"}, {"measurement": "inhibition in vivo at 10 mg/kg", "setting": "[12]", "result": 39.6, "unit": "%"}, {"measurement": "bioavailability", "setting": "[13]", "result": 100, "unit": "%"}, {"measurement": "Papp A→B", "setting": "[14]", "result": 10.6, "unit": "×10⁻⁶ cm/s"}, {"measurement": "Activity", "setting": "[15]", "result": 64.9, "unit": "%"}, {"measurement": "clearance", "setting": "[16]", "result": 4.2, "unit": "mL/min/kg"}, {"measurement": "Activity", "setting": "[17]", "result": 79.2, "unit": "%"}, {"measurement": "AUC(0-t) at 24 h", "setting": "[18]", "result": 33.2, "unit": "µM·h"}, {"measurement": "Cmax", "setting": "[19]", "result": 1000, "unit": "nM"}]}
